Experimental data as given in ChEMBL document CHEMBL5678798 (Clin Cancer Res, 2009).

What was measured:
[1] = molecular target: Serine/threonine-protein kinase pim-1 (Homo sapiens) (UniProt P11309); assay: Inhibition of N-terminal GST-tagged recombinant human full-length Pim-1 expressed in Escherichia coli cells at 3 uM by filter binding assay relative to control
Outline: (§1)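 Outsourced single-concentration screen in a commercial panel of 233 protein kinases, run as radiometric filter-binding activity assays. Test agent was tested at 0.3 or 3 µmol/L, as given in each line, from a 10 mmol/L DMSO stock. Activity is expressed as percent inhibition relative to control.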

[2] = In vivo inhibition of IGF1R in mouse NIH-3T3/LISN cells implanted in IGF1-stimulated nu/nu CD-1 mouse assessed as reduction in IGF1R phosphorylation at 30 mg/kg, po pretreated for 4 hrs followed by IGF1 stimulation and measured after 10 min by […] relative to control; format: functional; conditions: 4.167 h, time 250 min
Outline: (§2)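 Female nu/nu CD-1 mice, three per group, bearing ~500 mm3 tumors, given one oral dose of compound or vehicle. At 4 h, 10 µg hIGF-I i.v. via tail vein; saline controls. Tumor and blood taken 10 min later. Tumor lysates in RIPA captured on anti-IGF-IR plates and probed with europium anti-phosphotyrosine. Phospho/total IGF-IR expressed as % of ligand-stimulated control. Blood levels by LC-MS/MS.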

[3] = molecular target: MAP kinase-interacting serine/threonine-protein kinase 2 (Homo sapiens) (UniProt Q9HBH9); assay: Inhibition of N-terminal 6His-tagged recombinant human full-length Mnk2 expressed in baculovirus infected Sf21 cells at 3 uM by filter binding assay relative to control; outline: as §1
MAP kinase-interacting serine/threonine-protein kinase 2 (Homo sapiens), sequence (Q9HBH9 whole entry, looked up): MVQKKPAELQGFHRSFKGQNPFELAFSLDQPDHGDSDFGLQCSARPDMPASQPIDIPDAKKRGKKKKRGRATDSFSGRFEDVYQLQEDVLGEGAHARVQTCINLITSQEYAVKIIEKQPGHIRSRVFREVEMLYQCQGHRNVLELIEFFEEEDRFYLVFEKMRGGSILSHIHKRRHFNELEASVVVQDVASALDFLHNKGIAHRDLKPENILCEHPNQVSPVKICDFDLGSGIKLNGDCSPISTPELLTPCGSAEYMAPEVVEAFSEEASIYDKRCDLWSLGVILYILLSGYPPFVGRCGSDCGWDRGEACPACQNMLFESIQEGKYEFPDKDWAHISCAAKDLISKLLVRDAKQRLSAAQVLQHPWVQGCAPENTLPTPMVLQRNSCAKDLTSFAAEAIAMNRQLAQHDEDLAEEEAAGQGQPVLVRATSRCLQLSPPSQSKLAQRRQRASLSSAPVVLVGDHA

[4] = molecular target: Serine/threonine-protein kinase tousled-like 2 (Homo sapiens) (UniProt Q86UE8); assay: Inhibition of N-terminal 6His-tagged recombinant human TLK2 (388 to end residues) expressed in baculovirus infected Sf21 cells at 0.3 uM by filter binding assay relative to control; outline: as §1
COLO 205 [5] = assay: In vivo inhibition of IGF1R in human COLO 205 cells xenografted in IGF1-stimulated po dosed nu/nu CD-1 mouse assessed as reduction in IGF1R phosphorylation pretreated for 4 hrs followed by IGF1 stimulation and measured after 15 min by radioimmunoprecipitation assay; format: functional, organism-based; conditions: dose 1-60 mg/kg, time 4.17 hrs, in the assay text read “measured after 10 min” for “measured after 15 min”; outline: as §2
[6] = molecular target: MAP kinase-activated protein kinase 5 (Homo sapiens) (UniProt Q8IW41); assay: Inhibition of N-terminal His6-tagged recombinant human full-length PRAK expressed in baculovirus infected Sf21 cells at 3 uM by filter binding assay relative to control
[7] = Antiproliferative activity against human L-82 cells assessed as reduction in cell viability after 72 hrs by CellTiter-Glo assay; format: functional, cell-based; conditions: L-82, 72 h
Outline: (§3)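 Cells seeded in 96-well plates, left overnight at 37°C, then exposed to a range of test concentrations for 72 h. Viability read by CellTiter-Glo luminescence; IC50 from four-parameter curve fit. Lines kept at 37°C, 5% CO2, in recommended growth medium.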

[8] = molecular target: Testis-specific serine/threonine-protein kinase 1 (Homo sapiens) (UniProt Q9BXA7); assay: Inhibition of 6His-tagged recombinant human full length TSSK1 expressed in baculovirus infected Sf21 cells at 0.3 uM by filter binding assay relative to control
Testis-specific serine/threonine-protein kinase 1 (Homo sapiens), sequence (Q9BXA7 whole entry): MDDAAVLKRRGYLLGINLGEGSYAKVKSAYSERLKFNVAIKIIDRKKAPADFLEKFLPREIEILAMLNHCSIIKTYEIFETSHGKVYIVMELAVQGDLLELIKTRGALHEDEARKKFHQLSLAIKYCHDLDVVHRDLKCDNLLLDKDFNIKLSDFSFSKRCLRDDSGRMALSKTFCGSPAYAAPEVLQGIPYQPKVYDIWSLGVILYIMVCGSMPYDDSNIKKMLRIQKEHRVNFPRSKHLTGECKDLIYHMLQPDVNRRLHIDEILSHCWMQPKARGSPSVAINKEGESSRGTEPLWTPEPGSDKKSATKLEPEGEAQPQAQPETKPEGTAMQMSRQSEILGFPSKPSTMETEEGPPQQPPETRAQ
Outline: (§4)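 KinaseProfiler panel of 233 kinases: radiometric filter-binding activity assays with compound at 0.3 or 3 µmol/L. Read-out is percent inhibition.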

COLO 205 [9] = assay: Antitumor activity against human COLO 205 cells xenografted in nu/nu CD-1 mouse assessed as reduction in tumor growth at 30 mg/kg, po for 21 days relative to control; format: functional; conditions: COLO 205, 504 h, time 21 day, read-out: TGI
Outline: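 Exponentially growing cells implanted s.c. in the right flank of 8–10-wk-old female athymic nu/nu CD-1 mice. At 150–200 mm3, block-randomized by tumor size into groups of eight. Oral dosing once or twice daily for 21 d; vehicle 20% sulfobutylether-β-cyclodextrin, pH 3.5. Calipers twice weekly; volume = length×width²/2. Growth inhibition = 100×[1 − treated growth/vehicle growth].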

[10] = molecular target: Receptor tyrosine-protein kinase erbB-4 (Homo sapiens, UniProt Q15303); assay: Inhibition of ErbB4 (unknown origin)
Receptor tyrosine-protein kinase erbB-4, sequence (Q15303 whole entry): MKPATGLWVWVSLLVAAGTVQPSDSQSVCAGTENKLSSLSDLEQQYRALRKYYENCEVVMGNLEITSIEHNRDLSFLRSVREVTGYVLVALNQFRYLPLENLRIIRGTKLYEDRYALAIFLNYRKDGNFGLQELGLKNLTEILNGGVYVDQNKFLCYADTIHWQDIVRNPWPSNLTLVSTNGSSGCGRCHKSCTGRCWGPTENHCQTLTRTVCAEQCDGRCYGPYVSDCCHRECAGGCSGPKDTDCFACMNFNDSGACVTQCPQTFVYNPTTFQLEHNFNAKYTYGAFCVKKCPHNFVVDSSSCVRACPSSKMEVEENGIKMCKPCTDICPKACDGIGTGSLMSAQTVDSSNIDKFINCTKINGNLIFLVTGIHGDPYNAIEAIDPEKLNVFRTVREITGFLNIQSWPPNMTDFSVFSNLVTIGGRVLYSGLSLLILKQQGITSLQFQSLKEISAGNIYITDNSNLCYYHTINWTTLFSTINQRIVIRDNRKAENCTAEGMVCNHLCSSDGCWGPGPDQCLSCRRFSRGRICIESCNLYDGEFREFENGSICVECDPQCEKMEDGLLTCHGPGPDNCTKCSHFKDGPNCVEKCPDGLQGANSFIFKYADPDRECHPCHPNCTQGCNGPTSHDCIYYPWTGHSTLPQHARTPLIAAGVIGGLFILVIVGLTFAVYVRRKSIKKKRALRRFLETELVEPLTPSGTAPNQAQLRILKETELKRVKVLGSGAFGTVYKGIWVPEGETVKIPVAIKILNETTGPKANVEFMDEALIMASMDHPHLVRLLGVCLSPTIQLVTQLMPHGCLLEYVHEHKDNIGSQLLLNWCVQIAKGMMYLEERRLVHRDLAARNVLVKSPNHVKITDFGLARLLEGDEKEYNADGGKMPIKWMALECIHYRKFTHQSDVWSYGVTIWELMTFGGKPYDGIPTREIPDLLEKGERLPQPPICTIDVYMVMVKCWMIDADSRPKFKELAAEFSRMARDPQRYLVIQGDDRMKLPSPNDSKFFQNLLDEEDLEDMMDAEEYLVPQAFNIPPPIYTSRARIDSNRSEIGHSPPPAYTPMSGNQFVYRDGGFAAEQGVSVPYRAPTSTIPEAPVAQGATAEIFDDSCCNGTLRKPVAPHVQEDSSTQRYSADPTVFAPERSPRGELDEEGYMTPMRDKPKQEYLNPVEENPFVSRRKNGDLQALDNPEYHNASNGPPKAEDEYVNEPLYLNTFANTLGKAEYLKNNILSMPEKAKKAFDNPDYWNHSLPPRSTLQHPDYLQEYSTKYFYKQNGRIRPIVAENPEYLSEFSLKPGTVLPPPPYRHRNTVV

[11] = Toxicity in nu/nu CD-1 mouse implanted with mouse NIH-3T3/LISN cells assessed as reduction in body weight at 30 mg/kg, po for 21 days; format: organism-based; conditions: in vivo, 504 h, time 21 day
[12] = molecular target: Protein kinase C alpha type (Homo sapiens) (UniProt P17252); assay: Inhibition of N-terminal His6 tagged recombinant full-length human PKCalpha expressed in baculovirus infected Sf21 cells at 3 uM by filter binding assay relative to control; outline: as §1
[13] = molecular target: Glycogen synthase kinase-3 beta (Homo sapiens, UniProt P49841); assay: Inhibition of GSK3beta (unknown origin)
[14] = molecular target: Mitogen-activated protein kinase 1 (Homo sapiens) (UniProt P28482); assay: Inhibition of N-terminal GST-tagged recombinant human MAPK2 expressed in Escherichia coli at 0.3 uM by filter binding assay relative to control; outline: as §1
Mitogen-activated protein kinase 1 (Homo sapiens), sequence (P28482 whole entry): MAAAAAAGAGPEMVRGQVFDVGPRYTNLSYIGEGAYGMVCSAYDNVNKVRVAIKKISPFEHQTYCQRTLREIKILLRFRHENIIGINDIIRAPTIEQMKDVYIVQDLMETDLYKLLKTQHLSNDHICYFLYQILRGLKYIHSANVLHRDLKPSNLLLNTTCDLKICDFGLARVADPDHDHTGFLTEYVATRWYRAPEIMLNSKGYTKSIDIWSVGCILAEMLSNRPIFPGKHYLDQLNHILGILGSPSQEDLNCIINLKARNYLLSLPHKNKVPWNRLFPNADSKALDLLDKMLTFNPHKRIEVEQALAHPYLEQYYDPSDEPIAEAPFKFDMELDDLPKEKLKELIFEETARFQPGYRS

[15] = Inhibition of recombinant mouse N-terminal 6His-tagged full length P110alpha/full length mouse […] expressed in baculovirus infected Sf21 cells at 3 uM by filter binding assay relative to control; conditions: condition cancer
[16] = molecular target: RAC-beta serine/threonine-protein kinase (Homo sapiens, UniProt P31751); assay: Inhibition of AKT2 (unknown origin)
RAC-beta serine/threonine-protein kinase, sequence (P31751 whole entry, the tested form may be a part): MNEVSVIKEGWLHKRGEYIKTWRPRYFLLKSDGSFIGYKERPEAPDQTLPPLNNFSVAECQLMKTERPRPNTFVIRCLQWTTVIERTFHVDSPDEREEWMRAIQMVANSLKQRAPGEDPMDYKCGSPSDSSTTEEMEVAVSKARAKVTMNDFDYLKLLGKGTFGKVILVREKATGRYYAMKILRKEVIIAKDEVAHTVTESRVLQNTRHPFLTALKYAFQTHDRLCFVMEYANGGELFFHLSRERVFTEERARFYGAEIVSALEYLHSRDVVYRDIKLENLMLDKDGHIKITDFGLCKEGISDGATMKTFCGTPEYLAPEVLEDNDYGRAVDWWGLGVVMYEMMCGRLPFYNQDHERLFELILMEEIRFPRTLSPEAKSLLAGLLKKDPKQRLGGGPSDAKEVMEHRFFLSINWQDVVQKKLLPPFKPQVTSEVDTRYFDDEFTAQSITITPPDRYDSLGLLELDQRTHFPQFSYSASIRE

[17] = molecular target: Fibroblast growth factor receptor 1 (Homo sapiens, UniProt P11362); assay: Inhibition of N-terminal GST-tagged recombinant human FGFR1 (456 to 765 residues) expressed in baculovirus infected Sf21 cells by filter binding assay
[18] = molecular target: 3-phosphoinositide-dependent protein kinase 1 (PDPK1) (Homo sapiens) (UniProt O15530); assay: Inhibition of N-terminal His6-tagged recombinant human PDK1 (52 to end residues) expressed in baculovirus infected Sf21 cells at 0.3 uM by filter binding assay relative to control
3-phosphoinositide-dependent protein kinase 1 (PDPK1) (Homo sapiens), sequence (O15530 whole entry, looked up): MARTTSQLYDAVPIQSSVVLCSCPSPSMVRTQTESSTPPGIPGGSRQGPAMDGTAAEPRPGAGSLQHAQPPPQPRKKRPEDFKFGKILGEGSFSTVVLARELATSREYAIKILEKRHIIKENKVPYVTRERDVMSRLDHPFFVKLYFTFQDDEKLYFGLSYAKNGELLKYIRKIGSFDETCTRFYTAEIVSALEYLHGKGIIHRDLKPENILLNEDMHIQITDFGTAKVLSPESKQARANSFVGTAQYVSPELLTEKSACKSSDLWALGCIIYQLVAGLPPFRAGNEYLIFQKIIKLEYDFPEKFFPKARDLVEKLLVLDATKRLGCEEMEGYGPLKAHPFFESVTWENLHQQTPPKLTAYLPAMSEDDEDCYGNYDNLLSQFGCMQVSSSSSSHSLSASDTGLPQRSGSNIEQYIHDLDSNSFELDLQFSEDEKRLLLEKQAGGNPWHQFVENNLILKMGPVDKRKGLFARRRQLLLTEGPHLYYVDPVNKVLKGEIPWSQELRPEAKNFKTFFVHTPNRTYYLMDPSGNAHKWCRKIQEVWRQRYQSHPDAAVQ

[19] = Inhibition of N-terminal His6-tagged recombinant full-length human CDK5/N-terminal GST-tagged recombinant full-length human p35 expressed in baculovirus infected Sf21 cells at 3 uM by filter binding assay relative to control; conditions: condition cancer; outline: as §1
[20] = molecular target: Inhibitor of nuclear factor kappa-B kinase subunit alpha (Homo sapiens, UniProt O15111); assay: Inhibition of IKK1 (unknown origin)
Rattus norvegicus = organism: Rattus norvegicus; assay: Inhibition of recombinant rat AMPK at 0.3 uM by filter binding assay relative to control
[21] = molecular target: Mitogen-activated protein kinase 9 (Homo sapiens, UniProt P45984); assay: Inhibition of JNK2 (unknown origin)
Mitogen-activated protein kinase 9, sequence (P45984 whole entry): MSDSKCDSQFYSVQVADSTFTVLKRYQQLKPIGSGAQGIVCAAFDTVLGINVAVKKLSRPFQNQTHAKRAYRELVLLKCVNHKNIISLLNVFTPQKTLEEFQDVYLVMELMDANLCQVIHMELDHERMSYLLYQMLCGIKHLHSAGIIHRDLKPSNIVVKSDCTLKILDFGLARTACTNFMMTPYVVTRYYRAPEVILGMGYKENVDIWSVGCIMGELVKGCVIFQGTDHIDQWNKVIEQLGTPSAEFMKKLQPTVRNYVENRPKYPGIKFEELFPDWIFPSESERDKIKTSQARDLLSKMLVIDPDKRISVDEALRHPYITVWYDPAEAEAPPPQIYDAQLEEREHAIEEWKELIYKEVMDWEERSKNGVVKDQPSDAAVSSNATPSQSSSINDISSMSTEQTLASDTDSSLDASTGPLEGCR

[22] = Antiproliferative activity against human HuNS1 cells assessed as reduction in cell viability after 72 hrs by CellTiter-Glo assay; format: functional, cell-based; conditions: HuNS1, 72 h; outline: as §3
[23] = molecular target: Calcium/calmodulin-dependent protein kinase type IV (Homo sapiens) (UniProt Q16566); assay: Inhibition of C-terminal His6-tagged recombinant full length human CaMKIV expressed in baculovirus infected Sf21 cells at 0.3 uM by filter binding assay relative to control; outline: as §4

Serine/threonine-protein kinase pim-1 (Homo sapiens), sequence (P11309 whole entry, looked up): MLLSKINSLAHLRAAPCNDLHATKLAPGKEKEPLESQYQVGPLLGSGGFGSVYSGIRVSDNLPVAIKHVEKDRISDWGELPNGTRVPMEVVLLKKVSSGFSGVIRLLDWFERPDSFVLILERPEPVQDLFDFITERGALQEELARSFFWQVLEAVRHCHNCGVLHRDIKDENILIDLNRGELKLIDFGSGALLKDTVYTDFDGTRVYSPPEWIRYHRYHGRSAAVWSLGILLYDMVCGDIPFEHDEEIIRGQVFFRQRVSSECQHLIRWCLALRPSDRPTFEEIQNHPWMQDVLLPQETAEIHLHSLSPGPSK

Work on `CCc1cc(Nc2nccc(-c3c(-c4ccc(OC)c(C(=O)Nc5c(F)cccc5F)c4)nc4ccccn34)n2)c(OC)cc1N1CCC(N2CCN(S(C)(=O)=O)CC2)CC1` yielded an inhibition [1] of 25%, an inhibition in vivo at 30 mg/kg [2] of 99% and an inhibition [3] of 24%. The inhibition [4] was 0%, the inhibition (COLO 205 [5]) was “Dose-Dependent Effect” and the inhibition [6] was 35%. The IC50 [7] was > 30 µM, the inhibition [8] was 10% and the inhibition in vivo at 30 mg/kg (COLO 205 [9]) was 75%. The IC50 [10] was > 25 µM, the Activity [11] was “Non-Toxic” and the inhibition [12] was 1%. For the same compound, the IC50 [13] was > 25 µM, the inhibition [14] was -10% and the inhibition at 3 µM [15] was 0%. The IC50 [16] was > 10 µM, the IC50 [17] was 1.88 µM and the inhibition [18] was 1%. For the same compound, the inhibition at 3 µM [19] was -24%, the IC50 [20] was 13 µM and the inhibition (Rattus norvegicus) was 0%. For the same compound, the IC50 [21] was > 10 µM, the IC50 [22] was > 30 µM and the inhibition [23] was 11%.
